Screening results from PubChem.
Only some compounds are listed: those with a hit (about 2.7% of all), similar ones and a draw of the others.
PAFAH2 FP inh: PAFAH2 (human) inhibition; AID 492956; inhibition, % at 3.39 µM; Q99487; recombinant PAFAH2, FP-rhodamine activity probe, fluorescence polarization; hit rate 0.99% among 340,000;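 active means inhibition above the mean over all tested compounds plus 3 SD, cut at about 30% in these data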;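 further: inhibitors block probe labeling of enzyme so polarization drops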
ARFGAP1 inh: rat ARFGAP1 inhibition; Q62848; Arfgap1-stimulated ARF1 GTP hydrolysis, GDP FP detection; inhibition, % at 16.5 µM; hit rate 0.26% among 360,000; AID 651572;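 active means inhibition above a per-plate limit, mean inhibition of low control wells plus 3 SD, cut at about 25% in these data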
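Repeats: one replicate per compound; assay system: rat Arfgap1 catalytic domain, aa 1-136; times: enzyme reaction 120 min at 25 °C after 20 min preincubation; detection: FP of antibody-bound GDP Alexa 633 tracer, ex 620/em 688 nm; benchmarks: high control wells lacking Arfgap1, low control full reaction with DMSO; reagent: human ARF1(Δ1-17)-GTP substrate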
PAFAH1B2 FP inh: PAFAH1B2 (human) inhibition. P68402. recombinant PAFAH1B2, FP-rhodamine activity probe, fluorescence polarization. inhibition, % at 3.39 µM. hit rate 1.2% among 340,000;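 active means inhibition above the mean of all tested compounds plus 3 SD, cut at about 24% in these data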
Target sequence (P68402 whole entry, looked up): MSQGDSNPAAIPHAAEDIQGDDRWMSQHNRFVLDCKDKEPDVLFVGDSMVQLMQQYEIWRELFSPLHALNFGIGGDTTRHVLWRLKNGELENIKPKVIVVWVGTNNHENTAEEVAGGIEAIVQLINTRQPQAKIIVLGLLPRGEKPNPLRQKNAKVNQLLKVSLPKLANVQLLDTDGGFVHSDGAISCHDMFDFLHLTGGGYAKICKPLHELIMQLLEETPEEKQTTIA
ASAP1 inh: inhibitors of human ASAP1 ArfGAP activity | hit rate 0.19% among 360,000 | inhibition, % at 16.5 µM | ASAP1-stimulated ARF1 GTP hydrolysis, GDP FP detection | Q9ULH1 | AID 624377; in the data active means inhibition above about 25%
pPAFAH inh: pPAFAH (human) enzyme inhibition | Q13093 | recombinant pPAFAH, FP-rhodamine probe fluorescence polarization | inhibition, % at 3.39 µM | hit rate 1.5% among 330,000;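 active means inhibition above the mean inhibition across the screen plus 3 SD, cut at about 25% in these data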;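 further: inhibitors block binding of the rhodamine activity-based probe so polarization drops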
Target sequence (Q13093 whole entry, looked up): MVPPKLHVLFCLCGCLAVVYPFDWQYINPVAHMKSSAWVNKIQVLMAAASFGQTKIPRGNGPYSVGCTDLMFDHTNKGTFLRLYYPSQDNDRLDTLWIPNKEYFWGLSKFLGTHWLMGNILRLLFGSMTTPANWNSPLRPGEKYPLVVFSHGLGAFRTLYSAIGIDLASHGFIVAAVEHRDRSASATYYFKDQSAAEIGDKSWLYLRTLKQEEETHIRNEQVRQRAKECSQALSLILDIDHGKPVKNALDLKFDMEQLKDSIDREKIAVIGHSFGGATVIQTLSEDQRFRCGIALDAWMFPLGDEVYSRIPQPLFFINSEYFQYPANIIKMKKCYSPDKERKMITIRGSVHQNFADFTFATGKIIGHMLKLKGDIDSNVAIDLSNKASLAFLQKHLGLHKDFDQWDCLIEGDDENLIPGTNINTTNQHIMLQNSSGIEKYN
PAFAH1B3 FP inh: inhibitors of human PAFAH1B3; Q15102; recombinant PAFAH1B3, FP-rhodamine probe, fluorescence polarization; inhibition, % at 3.39 µM; hit rate 0.28% among 340,000;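 active means inhibition above the screen-wide average of all tested compounds plus 3 SD, cut at about 25% in these data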
PAFAH2 FP conf: PAFAH2 (human) inhibition, confirmed; recombinant PAFAH2, FP-rhodamine activity probe, fluorescence polarization; shares compounds with PAFAH2 FP inh; AID 493030; hit rate 65% among 2,300; inhibition, % at 3.39 µM;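 active means mean inhibition over three repeats above a set limit taken from the earlier primary screen, cut at about 30% in these data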;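 further: inhibitor blocks binding of rhodamine activity probe so polarization falls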
A number is an active result; - = inactive; . = no result shown.

SMILES | PAFAH2 FP inh | ARFGAP1 inh | PAFAH1B2 FP inh | ASAP1 inh | pPAFAH inh | PAFAH1B3 FP inh | PAFAH2 FP conf
CC1CCN(C(=O)c2ncn3c2C(=O)NC[C@@H]3C)CC1 | . | - | . | - | . | . | .
CC(C)NC(=O)COC(=O)/C=C/c1ccc(F)cc1 | 36 | - | - | - | - | - | -
CC1CCCC(NC(=O)COc2ncnc3ccccc23)C1C (stereo not drawn) | - | - | - | - | - | - | .
N#Cc1ccc(Cl)cc1NC(=O)COC(=O)c1ccc2c(c1)OCCO2 | 66 | - | - | - | - | - | 68
CC(C)[C@H](NC(=O)c1ccc(Cl)c(Cl)c1)C(=O)N1CCC[C@H]1C(=O)NCCc1ccccc1Cl | . | - | . | - | . | . | .
COc1cccc(C2Nc3c(F)cc(Br)cc3C3C=CCC32)c1OC (stereo not drawn) | - | - | - | - | - | - | .
O=C(CSc1nnc(-c2ccccc2)n1-c1ccccc1)c1ccc[nH]1 | - | - | - | - | - | - | .
CCN(CC)S(=O)(=O)c1ccc(Cl)c(NC(=O)COC(=O)C2CCCCC2)c1 | 46.0 | - | - | - | - | - | 30.8
CCCCNc1ccc2c(c1)OC[C@H](CC(C)C)NS2(=O)=O | . | - | . | - | . | . | .
O=C(COC(=O)/C=C/c1cccc(Br)c1)NC1CCCC1 | 66 | - | - | - | - | - | 59
CCOC(=O)c1nnn(-c2nonc2-n2cccc2)c1CCl | 31 | - | - | - | - | - | 44
COc1ccc(C(=O)O/N=C(/c2ccccc2)c2ccncc2)cc1OC | 74 | - | - | - | - | - | 80
COc1ccc(-c2nc3ccccc3c(=O)o2)cc1OC | 41 | - | - | - | - | - | 34
O=C(COC(=O)c1ccco1)Nc1ccccc1 | 68 | - | - | - | - | - | 66
O=C(CSc1nnc2ccccn12)NCCc1ccc(Cl)cc1 | - | - | - | - | - | - | .
O=c1oc(-c2ccccc2Br)nc2ccccc12 | 56 | - | - | - | - | - | 31
O=C(Nc1cccc(S(=O)(=O)NCc2ccco2)c1)c1cc(-c2ccc(F)cc2)nc2ccccc12 | - | - | - | - | - | - | .
COc1cc(C(=O)OCC(=O)NC2CCCCCC2)ccc1OCC(C)C | 88 | - | - | - | - | - | 83
COc1cccc(C(=O)OCC(=O)Nc2cc(C)on2)c1OC | 74 | - | - | - | - | - | 52
COc1cc(OC)c(C2SCCN2S(=O)(=O)c2ccc(F)cc2)cc1OC (stereo not drawn) | - | - | - | - | - | - | .
O=C(COC(=O)C1CC1)NCc1ccccc1Cl | 58.3 | - | - | - | - | - | 51.6
O=C(COC(=O)c1ccccc1C(=O)c1ccc(Cl)c([N+](=O)[O-])c1)NC1CCCCCC1 | 62 | - | - | - | - | - | 47
O=C(Cn1[nH]c(=O)c2ccccc2c1=O)NCCN1C(=O)S/C(=C\c2ccccc2)C1=O | 31 | - | - | - | - | - | -
Cc1ccc2[nH]c(O)c(N=Nc3nc4ccccc4s3)c2c1 | 55 | - | - | - | - | - | 36
O=S(=O)(c1ccc2c(c1)CCCN2)N1CCCC2CCCCC21 (stereo not drawn) | 31 | - | - | - | - | - | -
SMILES | PAFAH2 FP inh | ARFGAP1 inh | PAFAH1B2 FP inh | ASAP1 inh | pPAFAH inh | PAFAH1B3 FP inh | PAFAH2 FP conf
NC(=O)c1ccsc1NC(=O)COC(=O)c1ccc([N+](=O)[O-])o1 | - | - | - | - | - | - | .
COC(CNC(=O)c1ccc2c(c1)ncn2C1CCCCCC1)OC | - | - | - | - | - | - | .
COC(=O)[C@]12CCCCC=C1N(Cc1ccc3c(c1)OCO3)C(=O)[C@H](CC(=O)NCC13CC4CC(CC(C4)C1)C3)C2 | . | - | . | - | . | . | .
O=C(COC(=O)c1ccco1)Nc1ccc(Br)cc1 | 77 | - | - | - | - | - | 69
CC1CCCC(NC(=O)COC(=O)c2n[nH]c3ccccc23)C1C (stereo not drawn) | 78.6 | - | - | - | - | - | 72.4
O=C(COC(=O)c1cccc(S(=O)(=O)N2CCCC2)c1)Nc1ccccc1 | 72 | - | - | - | - | - | 76
O=[N+]([O-])c1ccc(CN2CCCCCC2)s1 | 32 | - | - | - | - | - | -
O=c1[nH]c2cc3c(cc2cc1CN(Cc1ccco1)C(=S)NCCCN1CCOCC1)OCCO3 | - | - | - | - | - | - | .
Cc1cc(C)cc(NC(=O)Nc2ccc3c(c2)N(C)C(=O)CS3)c1 | - | - | - | - | - | - | .
O=C(CSc1nnc(-c2ccccc2)n1-c1ccccc1)c1cccs1 | 43 | - | - | - | - | - | -
CCCNC(=O)COC(=O)c1ccc(N2CCCC2)c([N+](=O)[O-])c1 | 65 | - | - | - | - | - | 51
CC(=O)c1c(C)n(C)c2ccc(OC(=O)c3ccco3)cc12 | - | - | - | - | - | - | .
C=CCNC(=O)/C(C#N)=C/c1cc(Br)ccc1OC | 33 | - | - | - | - | - | -
COc1cc(C(C)=O)ccc1COc1ccc(C(=O)OCC(=O)NC(C)(C)C)cc1OC | 74 | - | - | - | - | - | 79
CN(C(=O)NC1CCCCC1)c1ccccc1 | - | - | - | - | - | - | .
CC1(C)OC(=O)C(=Cc2ccc(-c3ccc(Cl)c(C(=O)O)c3)o2)C(=O)O1 | - | - | - | - | - | - | .
C[C@H](O)[C@@H]1C(=O)N2CCc3c([nH]c4ccccc34)[C@@H]2C[C@@H]1N(C)S(=O)(=O)c1ccccc1 | . | - | . | - | . | . | .
COc1ccc(C(=O)O/N=C(\C)c2ccccc2)cc1 | 62 | - | - | - | - | - | 45
COc1cccc(NC(=O)c2ccc3nc(C)c(N(C)Cc4ccc(NC(C)=O)cc4)n3c2)c1 | . | - | . | - | . | . | .
COc1ccc(CNc2cc(C)ccn2)cc1 | - | - | - | - | - | - | .
CCOC(=O)/C=C(\C)Sc1cc(=O)oc2ccccc12 | - | - | - | - | - | - | .
Cc1ccc(S(=O)(=O)Nc2c(O)c3ccccc3oc2=O)cc1C | 43 | - | - | - | - | - | -
CCOc1ccc(Br)cc1S(=O)(=O)Nc1ccc(C(=O)OCC(=O)Nc2ccc(C#N)cc2)cc1 | 36.1 | - | - | - | - | - | 29.9
COc1cccc(CNC(=O)C2CCCN(S(=O)(=O)c3cccc4nonc34)C2)c1 (stereo not drawn) | - | - | - | - | - | - | .
COc1ccccc1NC(=O)c1ccccc1NS(=O)(=O)c1cccs1 | 44 | - | - | - | - | - | 40
SMILES | PAFAH2 FP inh | ARFGAP1 inh | PAFAH1B2 FP inh | ASAP1 inh | pPAFAH inh | PAFAH1B3 FP inh | PAFAH2 FP conf
COc1ccc(C(=O)N/N=C/c2c[nH]c3ccccc23)cc1 | - | - | - | - | - | - | .
C/C=C/C(=O)OCC(=O)Nc1cc(-c2cc(C)c(C)cc2C)nn1-c1ccccc1 | 41 | - | - | - | - | - | 30
CCC(CO)Oc1cc(NCc2ccc(C)cc2)c2ncn(C(C)C)c2c1 (stereo not drawn) | - | - | - | - | - | - | .
C=CCNC(=O)c1onc(CSc2ccccc2C)c1C(=O)O | 36 | - | - | - | - | - | -
Cc1nn(-c2ccccc2)c(C)c1/C=C/C(=O)OCC(=O)Nc1ncc(C(F)(F)F)cc1Cl | 45 | - | - | - | - | - | 35
Cc1cc(C=O)c(C)n1-c1cccc(C(=O)O)c1 | - | - | - | - | - | - | .
CCc1nc2ccc(C(=O)Nc3cccc(OCC(=O)N(C)C)c3)cn2c1N(C)C(=O)c1ccncc1 | . | - | . | - | . | . | .
